Read-outs that look alike come from different tables or passages of the source.
Assays:
[1] = tested on: HIF-1α levels in MCF7 cells; experiment: Cellular HIF-1α levels; assay type: cell-based, human; settings: 24 hours
[2] = biological target: T1, human JMJD2C(1–420) (Homo sapiens, UniProt Q9H3R0); assay type: biochemical; settings: at up to 50 μM, the highest concentration tested
T1 sequence (Q9H3R0 1-420): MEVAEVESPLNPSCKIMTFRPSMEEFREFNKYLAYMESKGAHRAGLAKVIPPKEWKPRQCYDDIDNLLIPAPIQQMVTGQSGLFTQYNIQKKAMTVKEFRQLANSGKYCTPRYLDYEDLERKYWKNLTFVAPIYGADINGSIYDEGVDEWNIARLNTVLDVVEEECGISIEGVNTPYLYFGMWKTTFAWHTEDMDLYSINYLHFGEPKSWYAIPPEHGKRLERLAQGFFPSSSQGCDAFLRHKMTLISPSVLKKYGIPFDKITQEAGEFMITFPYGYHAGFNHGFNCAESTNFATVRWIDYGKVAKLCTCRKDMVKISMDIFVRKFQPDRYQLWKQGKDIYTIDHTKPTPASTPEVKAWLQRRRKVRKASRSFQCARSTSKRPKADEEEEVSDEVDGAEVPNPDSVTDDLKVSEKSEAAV

[3] = biological target: T2, JMJD2A (H3K9me3 and H3K36me3 demethylase) (Homo sapiens, UniProt O75164); experiment: JMJD2A enzyme inhibition in vitro; assay type: biochemical; settings: at up to 50 μM, the highest concentration tested
T2 sequence (O75164 1-1064): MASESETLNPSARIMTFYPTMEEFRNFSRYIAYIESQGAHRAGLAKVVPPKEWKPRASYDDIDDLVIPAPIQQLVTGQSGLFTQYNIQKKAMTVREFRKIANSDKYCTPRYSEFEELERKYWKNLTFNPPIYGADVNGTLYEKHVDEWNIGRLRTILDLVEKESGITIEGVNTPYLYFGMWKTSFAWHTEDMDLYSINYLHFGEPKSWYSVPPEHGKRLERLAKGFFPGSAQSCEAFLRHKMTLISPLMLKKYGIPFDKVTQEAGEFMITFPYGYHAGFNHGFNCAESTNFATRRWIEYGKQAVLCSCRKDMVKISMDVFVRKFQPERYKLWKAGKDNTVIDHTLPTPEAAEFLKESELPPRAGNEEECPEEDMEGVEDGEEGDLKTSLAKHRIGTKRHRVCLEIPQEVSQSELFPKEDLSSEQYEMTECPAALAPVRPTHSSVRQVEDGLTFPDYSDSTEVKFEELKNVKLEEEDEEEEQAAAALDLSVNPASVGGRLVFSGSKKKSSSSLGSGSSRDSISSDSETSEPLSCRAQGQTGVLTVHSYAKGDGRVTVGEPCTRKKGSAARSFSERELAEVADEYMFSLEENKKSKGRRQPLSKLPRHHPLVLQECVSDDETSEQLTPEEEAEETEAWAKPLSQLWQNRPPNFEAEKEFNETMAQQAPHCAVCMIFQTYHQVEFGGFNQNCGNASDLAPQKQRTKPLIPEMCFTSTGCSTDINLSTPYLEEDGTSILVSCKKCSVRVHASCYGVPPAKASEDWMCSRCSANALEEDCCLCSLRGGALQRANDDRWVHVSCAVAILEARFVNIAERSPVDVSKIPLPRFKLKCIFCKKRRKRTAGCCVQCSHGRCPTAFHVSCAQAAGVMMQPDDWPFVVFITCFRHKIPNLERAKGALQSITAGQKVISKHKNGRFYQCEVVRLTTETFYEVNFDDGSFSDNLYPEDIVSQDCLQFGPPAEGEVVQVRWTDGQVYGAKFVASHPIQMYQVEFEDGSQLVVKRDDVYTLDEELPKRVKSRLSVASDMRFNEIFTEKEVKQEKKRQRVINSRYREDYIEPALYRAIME

[4] = biological target: FAD-dependent demethylase, LSD1 (Homo sapiens, UniProt O60341); experiment: LSD1 enzyme inhibition in vitro; assay type: biochemical; settings: at up to 50 μM, the highest concentration tested
[5] = tested on: class I or class II HDACs; experiment: HDAC enzyme inhibition in vitro; assay type: biochemical; settings: at up to 50 μM, the highest concentration tested
[6] = tested on: JMJD2C-sensitive oesophageal carcinoma cell line KYSE150; experiment: KYSE150 growth inhibition assay; assay type: cell-based; settings: read-out: GI50, KYSE150 cell growth; treatment for 48 hours
[7] = Stability in KYSE150 cell growth media; assay type: in vitro ADME; settings: 37 °C, 48 hours, extraction with 3:1 chloroform:isopropanol
[8] = tested on: H3K4me3 and H3K9me3 levels in KYSE150 cells; assay type: cell-based
Procedure, shortened: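 KYSE150 cells were immunostained for H3K4me3 and H3K9me3 in a quantitative image-based assay. Image quantification gave half-maximal effective concentrations for each mark.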

[9] = tested on: H3K4me3 and H3K9me3 levels in MCF7 cells; assay type: cell-based, human
[10] = tested on: JMJD2C(1–420)-GFP fusion protein in HeLa cells; experiment: H3K9me3 immunostaining in HeLa cells ectopically expressing JMJD2C; assay type: cell-based, human; settings: 10 μM, 48 hours
Procedure, shortened: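 HeLa cells were transfected with JMJD2C(1–420)-GFP, then treated with DMSO or 10 μM test compound. After 48 h they were immunostained with anti-H3K9me3 antibody and DAPI nuclear stain. H3K9me3 was compared in GFP-transfected cells.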

[11] = tested on: histone methylation marks in KYSE150 cells; experiment: Western blotting of histone methylation marks in KYSE150 cells; assay type: cell-based; settings: 48 hours
Procedure, shortened: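 KYSE150 cells received DMSO, DFO 150 μM or DMOG 1 mM as positive controls for Fe²⁺/α-ketoglutarate hydroxylase inhibition, or test compound at 5, 10 or 15 μM, for 48 h. Histone methylation marks were assessed by Western blot, with histone levels based on coomassie stain.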

[12] = tested on: C2C12 cells; experiment: Myotube formation in C2C12 cells; assay type: cell-based; settings: C2C12 cells in differentiation media, 6 days
Procedure, shortened: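 C2C12 cells in differentiation media were given DMSO or test compound at 1, 2 or 4 μM. After 6 days they were immunostained with anti-myosin heavy chain antibody plus DAPI. MHC-positive myotubes were scored from the images.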

[13] = tested on: UTX-targeted genes Myog and CKm in C2C12 cells; experiment: RT-PCR of UTX-targeted genes during myogenesis; assay type: cell-based; settings: differentiating C2C12 myoblast, 1, 2 and 4 μM, 6 days
Procedure, shortened: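 Differentiating C2C12 myoblasts were given DMSO or test compound (1, 2, 4 μM) in differentiation media. mRNA was collected after 6 days, and RT-PCR measured Myog and Ckm.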

[14] = DFO at 150 μM, DMOG at 1 and 2 mM

Row | inhibition of enzymatic activity of JMJD2C [2] | inhibition of enzymatic activity of JMJD2A [3] | inhibition of enzymatic activity of LSD1 [4] | inhibition of enzymatic activity of HDACs [5] | GI50 [6] | EC50 ([8]; read-out: EC50 for H3K4me3) | EC50 ([8]; read-out: EC50 for H3K9me3) | EC50 ([9]; read-out: EC50 for H3K4me3) | EC50 ([9]; read-out: EC50 for H3K9me3) | Compound | cellular HIF-1α levels [1, 14] | recovered unchanged after incubation in cell growth media [7] | increase of the H3K9me3 mark [8] | increase of the H3K9me3 mark [9] | cellular HIF-1α levels ([1]; at up to 15 μM, the highest concentration tested) | reduction of H3K9me3 level by JMJD2C(1–420)-GFP [10] | methylation of H3K4, H3K9, H3K27 and H3K36 (Western blotting) ([11]; KYSE150 cells, 5, 10 and 15 μM, concentration-dependent) | cellular levels of H3K79me3 and H4K20me3 ([11]; KYSE150 cells) | concentration sufficient to prevent the formation of MHC-positive myotubes [12] | expression of UTX-targeted genes Myog and CKm (RT-PCR) [13]
1 | – | – | – | – | – | – | – | – | – | CC(=O)N(O)CCCCCNC(=O)CCC(=O)N(O)CCCCCNC(=O)CCC(=O)N(O)CCCCCN [DFO, desferoxamine] | significantly increased | – | – | – | – | – | – | – | – | –
2 | does not inhibit | does not inhibit | does not inhibit | does not inhibit | ~5.1 µM | 10.3 µM | 8.6 µM | 6.7 µM | 6.3 µM | COC(=O)/C=C/C(=O)N(O)CCCCNCc1ccc(COC(=O)Nc2cccc3ccccc23)cc1 [Methylstat, methylstat] | – | 88% | 10.8 fold | 4.5 fold | did not affect | reversed | induces hypermethylation | induces increased cellular levels | 2 µM | loss of expression
3 | – | – | – | – | – | – | – | – | – | COC(=O)CNC(=O)C(=O)OC [DMOG] | significantly increased | – | – | – | – | – | – | – | – | –

Reference: PMC3133600 (Journal of the American Chemical Society, 2011)
